We go through one molecule from ChEMBL document CHEMBL1926530, “Novel pyrazolo[1,5-a]pyridines as p110α-selective PI3 kinase inhibitors: Exploring the benzenesulfonohydrazide SAR” (Bioorg Med Chem, 2012).

In series [1] the target is High affinity nerve growth factor receptor (Homo sapiens) (UniProt P04629). In words: Inhibition of TrkA assessed as residual activity at 10 uM.
Series [2] is described as follows: Cmax in CD1 mouse at 10 mg/kg, ip. It is filed as ADME, organism-based. Details: dose 10 mg/kg, route intraperitoneal. The following applies: in vivo. The method in brief:
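Age-matched specific pathogen-free male CD-1 mice; single 10 mg/kg i.p. dose in 5% DMSO, 45% PEG-400, 20% 2-hydroxypropyl-β-cyclodextrin, 30% water. Blood sampled at multiple times post-dose; plasma taken after centrifugation (10 min, 6000 rpm, 20 °C). Plasma analysed by LC-MS/MS; parameters from non-compartmental analysis.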

Series [3] can be described thus: Inhibition of DNA-PK.
Series [4] has as its target Mitogen-activated protein kinase 14 (Homo sapiens) (UniProt Q16539). In words: Inhibition of p38alpha assessed as residual activity at 1 uM.
Series [5] addresses Misshapen-like kinase 1 (Homo sapiens) (UniProt Q8N4C8). As to the kind of experiment: Inhibition of MINK1 assessed as residual activity at 1 uM.
In series [6] the target is Phosphatidylinositol 4,5-bisphosphate 3-kinase catalytic subunit gamma isoform (Homo sapiens, UniProt P48736). As to the kind of experiment: Inhibition of PI3K p110gamma.
The target of series [7] is T1, Phosphatidylinositol 4,5-bisphosphate 3-kinase catalytic subunit alpha isoform (Homo sapiens, UniProt P42336, H1047R). In words: Inhibition of recombinant PI3K p110alpha H1047R mutant using L-alpha-phosphatidylinositol as substrate and [gamma33P]ATP after 60 mins by thin layer chromatographic technique.
The nature of series [8]: Cytotoxicity against human NZB5 cells assessed as inhibition of [3H]thymidine incorporation measured after 5 days. The class given is functional, cell-based. The method in brief: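 Early-passage lines grown in α-MEM with insulin, transferrin, selenite and 5% FBS. Wells seeded with 1000 cells; inhibitor in dilution steps up to a maximum of 20. Five days under 5% O₂/5% CO₂/90% N₂, ³H-thymidine added for the last 6 h. Duplicates per dose; fit y = y₀ + ae^−bx; IC50 = 50% reduction in incorporation.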

Another series deals with Mus musculus. As to the kind of experiment: Toxicity in NIH3 mouse xenografted with human SKOV3 cells assessed as body weight loss at 30 mg/kg, ip QD administered for 14 days. To be noted: in vivo, 336 h. Details: dose 30 mg/kg, route intraperitoneal. It is filed as organism-based, SK-OV-3. The method in brief: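 Female NIH III nude mice (age-matched, SPF) inoculated s.c. with 5 × 10⁶ SK-OV-3 cells in PBS. Dosing from ~150 mm³ tumours, 30 mg/kg i.p. q.d. for 14 days in 7.5% DMSO/42.5% PEG-400/20% 2-hydroxypropyl-β-cyclodextrin/30% water; vehicle controls. Volume (L × w²) × π/6 three times weekly; bodyweight daily; culled above 20% weight loss; 1-way ANOVA, Holm–Sidak.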

Series [9] can be described thus: Inhibition of PKA assessed as residual activity at 1 uM.
Series [10] deals with T2, Phosphatidylinositol 4,5-bisphosphate 3-kinase catalytic subunit delta isoform (Homo sapiens, UniProt O00329).
T2 sequence (O00329 whole entry): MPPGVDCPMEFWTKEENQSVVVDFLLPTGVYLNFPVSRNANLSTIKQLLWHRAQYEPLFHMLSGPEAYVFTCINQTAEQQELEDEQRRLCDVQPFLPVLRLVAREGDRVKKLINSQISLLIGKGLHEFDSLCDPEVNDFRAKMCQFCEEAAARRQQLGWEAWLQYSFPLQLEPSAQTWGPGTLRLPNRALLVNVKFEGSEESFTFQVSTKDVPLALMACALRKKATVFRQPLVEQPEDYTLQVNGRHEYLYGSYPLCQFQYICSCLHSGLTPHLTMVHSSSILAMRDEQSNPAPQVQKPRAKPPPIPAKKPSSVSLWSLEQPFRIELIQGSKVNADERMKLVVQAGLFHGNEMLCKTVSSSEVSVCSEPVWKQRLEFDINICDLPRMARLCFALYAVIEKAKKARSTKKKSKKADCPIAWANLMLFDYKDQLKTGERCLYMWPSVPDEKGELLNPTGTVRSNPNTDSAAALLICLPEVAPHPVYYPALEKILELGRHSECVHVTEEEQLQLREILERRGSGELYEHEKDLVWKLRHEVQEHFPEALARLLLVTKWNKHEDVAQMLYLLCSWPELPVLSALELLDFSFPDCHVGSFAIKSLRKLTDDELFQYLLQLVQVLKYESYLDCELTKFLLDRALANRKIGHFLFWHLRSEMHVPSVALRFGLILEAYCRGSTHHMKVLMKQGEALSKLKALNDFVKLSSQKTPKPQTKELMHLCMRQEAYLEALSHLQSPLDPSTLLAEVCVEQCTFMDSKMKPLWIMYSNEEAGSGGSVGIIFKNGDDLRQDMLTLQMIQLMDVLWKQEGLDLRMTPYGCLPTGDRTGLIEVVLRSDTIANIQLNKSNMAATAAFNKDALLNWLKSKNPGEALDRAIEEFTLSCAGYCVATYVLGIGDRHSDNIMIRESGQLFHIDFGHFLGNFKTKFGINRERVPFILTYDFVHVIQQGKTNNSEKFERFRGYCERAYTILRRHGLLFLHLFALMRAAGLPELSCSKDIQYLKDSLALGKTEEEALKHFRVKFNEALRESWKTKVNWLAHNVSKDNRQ
In words: Inhibition of recombinant PI3K p110delta using L-alpha-phosphatidylinositol as substrate and [gamma33P]ATP after 60 mins by thin layer chromatographic technique. The method, boiled down: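 In-house recombinant enzyme (0.1 µg) with L-α-phosphatidylinositol in 40 mM Tris-HCl pH 7.4, 200 mM NaCl, 1 mM EDTA; DMSO 1% final. Started with 5 mM MgCl₂, 100 µM ATP plus [γ-³³P]ATP; 1 h at room temperature, stopped with 1 M HCl. Lipids extracted, separated by TLC, phosphorimaged. Nine inhibitor concentrations; two experiments, IC50 averaged.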

Series [11] deals with T1, Phosphatidylinositol 4,5-bisphosphate 3-kinase catalytic subunit alpha isoform. As to the kind of experiment: Inhibition of PI3K […] H1047R mutant-mediated PKB phosphorylation at Thr308 in human HCT116 cells after 15 mins by immunoblot analysis. It is filed as cell-based, HCT-116. The method in brief: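 HCT-116 cells in MEM alpha with 10% FBS and penicillin/streptomycin, seeded, grown 1 day, then starved overnight serum-free. Inhibitor in DMSO (0.1% final) at varying concentrations for 15 min, then 500 nM insulin for 5 min. Lysates immunoblotted for phospho-PKB at Ser473 or Thr308.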
Background: In western blotting, separated proteins are transferred to a membrane and probed.

T1 sequence (P42336 whole entry H1047R, canonical isoform): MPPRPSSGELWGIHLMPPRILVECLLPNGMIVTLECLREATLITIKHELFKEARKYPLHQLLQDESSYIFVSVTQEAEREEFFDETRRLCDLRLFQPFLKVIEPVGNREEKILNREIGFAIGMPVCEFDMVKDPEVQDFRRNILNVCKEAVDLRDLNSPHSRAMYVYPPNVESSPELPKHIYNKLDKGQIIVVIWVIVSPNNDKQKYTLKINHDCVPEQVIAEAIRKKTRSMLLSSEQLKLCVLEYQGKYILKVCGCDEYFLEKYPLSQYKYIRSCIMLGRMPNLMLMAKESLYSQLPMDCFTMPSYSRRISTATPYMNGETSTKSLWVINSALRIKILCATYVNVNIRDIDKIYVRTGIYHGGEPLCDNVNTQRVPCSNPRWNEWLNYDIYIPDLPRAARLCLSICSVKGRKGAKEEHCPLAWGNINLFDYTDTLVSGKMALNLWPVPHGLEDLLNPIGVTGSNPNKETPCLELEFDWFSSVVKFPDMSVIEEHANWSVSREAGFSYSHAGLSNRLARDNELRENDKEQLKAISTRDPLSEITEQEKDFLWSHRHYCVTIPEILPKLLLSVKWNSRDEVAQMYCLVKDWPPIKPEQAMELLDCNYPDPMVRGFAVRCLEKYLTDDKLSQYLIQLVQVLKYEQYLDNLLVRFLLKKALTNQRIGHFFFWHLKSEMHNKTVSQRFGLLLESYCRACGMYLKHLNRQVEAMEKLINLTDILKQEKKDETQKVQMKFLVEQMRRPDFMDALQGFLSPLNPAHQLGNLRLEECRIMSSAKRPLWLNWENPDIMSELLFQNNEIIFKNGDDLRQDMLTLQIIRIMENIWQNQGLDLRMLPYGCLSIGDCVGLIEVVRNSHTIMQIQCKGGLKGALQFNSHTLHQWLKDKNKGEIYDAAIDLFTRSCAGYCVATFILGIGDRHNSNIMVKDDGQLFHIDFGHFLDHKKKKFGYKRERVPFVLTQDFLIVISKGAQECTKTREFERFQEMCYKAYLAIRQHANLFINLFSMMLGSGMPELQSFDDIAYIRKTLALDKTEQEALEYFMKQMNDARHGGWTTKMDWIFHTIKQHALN
Sequence of Mitogen-activated protein kinase 14 (Homo sapiens) (Q16539 whole entry): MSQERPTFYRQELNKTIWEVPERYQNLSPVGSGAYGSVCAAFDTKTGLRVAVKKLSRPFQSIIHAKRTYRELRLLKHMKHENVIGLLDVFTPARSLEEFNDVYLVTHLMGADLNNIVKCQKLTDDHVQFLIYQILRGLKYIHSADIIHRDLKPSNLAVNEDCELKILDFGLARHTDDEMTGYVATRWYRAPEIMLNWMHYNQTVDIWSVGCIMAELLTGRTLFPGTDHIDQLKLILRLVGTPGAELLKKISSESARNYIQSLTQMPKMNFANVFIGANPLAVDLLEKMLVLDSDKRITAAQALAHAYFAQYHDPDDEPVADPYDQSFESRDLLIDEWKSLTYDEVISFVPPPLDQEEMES
Sequence of High affinity nerve growth factor receptor (Homo sapiens) (P04629 33-796 limits assumed): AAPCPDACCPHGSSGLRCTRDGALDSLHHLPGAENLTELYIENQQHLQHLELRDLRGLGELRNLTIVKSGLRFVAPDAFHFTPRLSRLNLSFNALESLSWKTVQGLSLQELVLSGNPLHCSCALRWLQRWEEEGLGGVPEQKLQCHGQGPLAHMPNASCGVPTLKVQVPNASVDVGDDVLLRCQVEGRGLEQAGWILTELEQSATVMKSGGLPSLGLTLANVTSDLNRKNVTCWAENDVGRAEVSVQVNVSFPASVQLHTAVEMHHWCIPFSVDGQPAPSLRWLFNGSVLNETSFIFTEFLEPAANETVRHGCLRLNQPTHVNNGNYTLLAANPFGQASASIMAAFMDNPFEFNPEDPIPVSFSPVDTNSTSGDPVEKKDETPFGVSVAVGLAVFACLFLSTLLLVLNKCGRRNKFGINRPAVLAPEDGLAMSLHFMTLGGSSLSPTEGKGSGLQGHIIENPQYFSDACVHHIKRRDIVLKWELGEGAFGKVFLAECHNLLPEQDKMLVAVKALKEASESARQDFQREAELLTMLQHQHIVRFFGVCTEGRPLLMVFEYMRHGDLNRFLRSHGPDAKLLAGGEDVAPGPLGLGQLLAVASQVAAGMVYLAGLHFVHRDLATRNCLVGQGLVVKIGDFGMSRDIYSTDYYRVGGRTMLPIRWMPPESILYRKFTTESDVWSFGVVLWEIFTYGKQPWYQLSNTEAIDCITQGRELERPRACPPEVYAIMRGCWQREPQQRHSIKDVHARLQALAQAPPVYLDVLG
Sequence of Phosphatidylinositol 4,5-bisphosphate 3-kinase catalytic subunit gamma isoform (P48736 whole entry, canonical isoform): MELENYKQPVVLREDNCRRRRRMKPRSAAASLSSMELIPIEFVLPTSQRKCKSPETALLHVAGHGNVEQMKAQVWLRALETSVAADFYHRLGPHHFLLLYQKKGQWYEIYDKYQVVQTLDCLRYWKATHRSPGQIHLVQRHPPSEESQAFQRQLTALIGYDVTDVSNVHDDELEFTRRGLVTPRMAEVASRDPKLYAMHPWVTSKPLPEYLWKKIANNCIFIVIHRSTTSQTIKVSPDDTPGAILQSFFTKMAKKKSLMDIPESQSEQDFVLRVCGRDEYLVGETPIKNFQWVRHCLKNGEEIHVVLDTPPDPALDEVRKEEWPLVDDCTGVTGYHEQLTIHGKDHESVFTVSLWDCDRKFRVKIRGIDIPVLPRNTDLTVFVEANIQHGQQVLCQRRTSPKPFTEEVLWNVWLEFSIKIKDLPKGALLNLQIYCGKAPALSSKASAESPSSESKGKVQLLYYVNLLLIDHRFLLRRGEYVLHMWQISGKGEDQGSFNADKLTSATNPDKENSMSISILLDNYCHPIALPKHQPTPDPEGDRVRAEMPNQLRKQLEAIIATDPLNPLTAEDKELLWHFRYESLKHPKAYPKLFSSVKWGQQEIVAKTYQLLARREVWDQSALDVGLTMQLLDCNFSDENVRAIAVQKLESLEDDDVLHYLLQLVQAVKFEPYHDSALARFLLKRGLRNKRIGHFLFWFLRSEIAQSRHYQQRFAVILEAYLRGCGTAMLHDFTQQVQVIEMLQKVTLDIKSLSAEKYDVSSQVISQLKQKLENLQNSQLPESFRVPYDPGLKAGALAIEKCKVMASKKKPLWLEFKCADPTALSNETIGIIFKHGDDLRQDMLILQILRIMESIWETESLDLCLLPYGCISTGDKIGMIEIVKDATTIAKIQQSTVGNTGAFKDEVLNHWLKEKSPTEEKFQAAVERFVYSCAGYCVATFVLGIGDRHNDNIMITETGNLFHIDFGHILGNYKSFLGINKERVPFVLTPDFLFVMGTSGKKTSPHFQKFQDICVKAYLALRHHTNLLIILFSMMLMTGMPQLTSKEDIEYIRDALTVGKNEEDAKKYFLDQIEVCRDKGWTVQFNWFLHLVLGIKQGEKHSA
Sequence of Misshapen-like kinase 1 (Homo sapiens) (Q8N4C8 whole entry, looked up, canonical isoform): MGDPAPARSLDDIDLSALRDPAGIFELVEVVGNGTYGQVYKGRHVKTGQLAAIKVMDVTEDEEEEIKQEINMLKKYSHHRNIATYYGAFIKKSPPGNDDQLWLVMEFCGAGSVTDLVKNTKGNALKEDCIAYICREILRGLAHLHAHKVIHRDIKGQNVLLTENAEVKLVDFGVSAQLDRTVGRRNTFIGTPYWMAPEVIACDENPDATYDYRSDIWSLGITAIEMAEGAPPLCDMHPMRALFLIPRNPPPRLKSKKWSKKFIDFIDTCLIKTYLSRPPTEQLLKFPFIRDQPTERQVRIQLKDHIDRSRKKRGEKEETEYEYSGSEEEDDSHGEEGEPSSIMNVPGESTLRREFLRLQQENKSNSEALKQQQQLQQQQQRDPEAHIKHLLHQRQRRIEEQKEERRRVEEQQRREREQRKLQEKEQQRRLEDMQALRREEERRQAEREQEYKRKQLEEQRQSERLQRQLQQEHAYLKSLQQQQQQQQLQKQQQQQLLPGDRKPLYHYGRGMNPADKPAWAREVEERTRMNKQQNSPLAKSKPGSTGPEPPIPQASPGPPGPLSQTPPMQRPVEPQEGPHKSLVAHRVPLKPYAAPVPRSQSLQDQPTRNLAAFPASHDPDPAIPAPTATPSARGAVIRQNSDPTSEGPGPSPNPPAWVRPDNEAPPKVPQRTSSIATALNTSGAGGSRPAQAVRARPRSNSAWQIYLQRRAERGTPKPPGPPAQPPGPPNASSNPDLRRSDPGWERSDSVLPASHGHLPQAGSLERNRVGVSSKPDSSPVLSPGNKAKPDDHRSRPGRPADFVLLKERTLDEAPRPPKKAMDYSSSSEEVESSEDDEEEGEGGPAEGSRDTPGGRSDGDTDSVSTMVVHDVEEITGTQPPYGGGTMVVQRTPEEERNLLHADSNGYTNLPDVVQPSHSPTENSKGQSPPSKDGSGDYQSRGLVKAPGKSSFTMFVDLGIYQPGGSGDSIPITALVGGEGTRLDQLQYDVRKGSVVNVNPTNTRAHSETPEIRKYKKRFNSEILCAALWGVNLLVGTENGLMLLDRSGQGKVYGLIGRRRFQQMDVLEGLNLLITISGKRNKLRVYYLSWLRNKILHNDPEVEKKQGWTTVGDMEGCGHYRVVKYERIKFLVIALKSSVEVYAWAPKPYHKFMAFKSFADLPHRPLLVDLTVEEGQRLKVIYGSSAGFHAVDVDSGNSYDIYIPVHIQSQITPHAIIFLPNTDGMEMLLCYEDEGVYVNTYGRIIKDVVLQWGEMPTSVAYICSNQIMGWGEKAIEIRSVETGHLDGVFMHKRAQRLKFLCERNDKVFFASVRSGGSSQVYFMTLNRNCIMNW

A word on the Cmax: it is the peak of the concentration-time curve. A word on the IC50: it is the concentration at which inhibition is half-maximal. With `Cc1ccc([N+](=O)[O-])cc1S(=O)(=O)N(CCO)/N=C/c1cnn2ccc(C#N)cc12`, the Activity was 15% in [1]; 59% in series [4]; 16% in [5]; 20% with Mus musculus; 59% in [9]. This molecule displayed a Cmax in [2] of 7.58 µM. Further, the IC50 in [3] was found to be 0.3 nM; in series [6], 11 nM; in series [7], 0.8 nM; in [8], 60 nM; in series [10], 54 nM; in series [11], 49 nM.
